Structures are written as SMILES. Activity calls are given as the source filed them. The calls are words filed in the database; no cut-off is given here.

Consider two compounds from ChEMBL document CHEMBL2424583, “Structure-activity relationship and in vitro and in vivo evaluation of the potent cytotoxic anti-microtubule agent N-(4-methoxyphenyl)-N,2,6-trimethyl-6,7-dihydro-5H-cyclopenta[d]pyrimidin-4-aminium chloride and its analogues as antitumor agents” (J Med Chem, 2013).

For series [1], the system named is MDA-MB-231. In words: Antitumor activity against human MDA-MB-231 cells xenografted in athymic nude mouse assessed as tumor growth inhibition at 50 mg/kg, ip qd administered on day 14 for 5 days followed by compound readministration on day 27 measured on day 31 relative to control. It counts as functional. The note with it: route intraperitoneal. The gist of the method:
(§1)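 Female athymic nude mice were implanted sc with an MDA-MB-231T tumour fragment, and tumours were staged to about 125 mg. Drug was given ip in 10% DMSO in saline/Tween 80, with courses starting day 14 and repeated from day 27. There were 8 animals per treated group and 16 controls. Read-outs were body weight, deaths, median tumour mass as T/C, days to a predetermined size as T-C/C, and net log cell kill.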
On the technique in general: Xenograft models place foreign cells or tissue in a host animal.

The test system of series [2] is Mus musculus. In words: Toxicity in athymic nude mouse xenografted in human MDA-MB-231 cells assessed as mortality at 75 mg/kg, ip qd administered on day 14 for 5 days followed by compound readministration on day 27. Set-up: dose 75 mg/kg, route intraperitoneal. It counts as organism-based. The note with it: in vivo, 120 h. The gist of the method: as §1
Series [3] deals with MDA-MB-231. In words: Antitumor activity against human MDA-MB-231 cells xenografted in athymic nude mouse assessed as delay in tumor growth at 75 mg/kg, ip qd administered every other day started on day 14 for 5 days followed by compound readministration on day 27 measured on day 31 relative to control. It is filed as functional. The following applies: route intraperitoneal. The gist of the method:
(§2)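 MDA-MB-231T tumor fragments implanted sc in female athymic nude mice and staged to about 125 mg. Dosing was ip in 10% DMSO in saline/Tween 80, with courses starting day 14 and again day 27. Groups had 8 treated animals and 16 controls. Growth delay (T-C/C) is the median days for treated vs control tumors to reach a predetermined size, normalized to control, as %.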

The test system of series [4] is MDA-MB-231. In words: Antitumor activity against human MDA-MB-231 cells xenografted in athymic nude mouse assessed as delay in tumor growth at 75 mg/kg, ip qd administered on day 14 for 5 days followed by compound readministration on day 27 measured on day 31 relative to control. The following applies: route intraperitoneal. It counts as functional. The gist of the method: as §1

Series [5] has as its system MDA-MB-231. In words: Antitumor activity against human MDA-MB-231 cells xenografted in athymic nude mouse assessed as delay in tumor growth at 50 mg/kg, ip bid administered every other day started on day 14 followed by compound readministration every other day started on day 27 measured on day 31 relative to control. It counts as functional. The note with it: route intraperitoneal. The gist of the method:
as §2

In series [6] the test system is MDA-MB-231. Nature of the series: Antitumor activity against human MDA-MB-231 cells xenografted in athymic nude mouse assessed as net tumor log cell kill at 50 mg/kg, ip qd administered on day 14 for 5 days followed by compound readministration on day 27. It counts as functional. The note with it: route intraperitoneal. The gist of the method:
as §1

Series [7] deals with MDA-MB-231. Nature of the series: Antitumor activity against human MDA-MB-231 cells xenografted in athymic nude mouse assessed as tumor free state at 50 mg/kg, ip bid administered every other day started on day 14 followed by compound readministration every other day started on day 27 measured on day 41. It counts as functional, organism-based. Also noted: dose 50 mg/kg. The gist of the method: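 Female athymic nude mice carried sc MDA-MB-231T tumor fragments staged to about 125 mg. Compound was given ip as a solution in 10% DMSO in saline/Tween 80, with courses beginning day 14 and repeated from day 27. Groups had 8 animals, with 16 vehicle controls. Animals were scored as tumor-free on day 41.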

Series [8] has as its system Mus musculus. Nature of the series: Toxicity in athymic nude mouse xenografted in human MDA-MB-231 cells assessed as body weight loss at 75 mg/kg, ip qd administered on day 14 for 5 days followed by compound readministration on day 27 (reference value: 6.7%). It counts as organism-based. Set-up: dose 75 mg/kg, route intraperitoneal. The following applies: in vivo, 120 h.

The test system of series [9] is MDA-MB-231. Nature of the series: Antitumor activity against human MDA-MB-231 cells xenografted in athymic nude mouse assessed as net tumor log cell kill at 50 mg/kg, ip bid administered every other day started on day 14 followed by compound readministration every other day started on day 27. It counts as functional. The note with it: route intraperitoneal. The gist of the method: as §1

The subject of series [10] is MDA-MB-231. Nature of the series: Antitumor activity against human MDA-MB-231 cells xenografted in athymic nude mouse assessed as tumor log cell kill at 75 mg/kg, ip qd administered every other day started on day 14 for 5 days followed by compound readministration on day 27. It is filed as functional. The following applies: route intraperitoneal. The gist of the method:
as §1

Series [11] has as its system Mus musculus. Nature of the series: Toxicity in athymic nude mouse xenografted in human MDA-MB-231 cells assessed as body weight loss at 50 mg/kg, ip bid administered every other day started on day 14 followed by compound readministration every other day started on day 27 (reference value: 6.7%). It counts as organism-based. The following applies: in vivo. Also noted: dose 50 mg/kg, route intraperitoneal.

A further series deals with CAKI-1. Nature of the series: Cytotoxicity against human CAKI-1 cells assessed as growth inhibition after 48 hrs by SRB assay. It is filed as functional. The following applies: CAKI-1, 48 h. (In general: The SRB assay estimates cell density from bound dye.)
Series [12] deals with Mus musculus. Nature of the series: Toxicity in athymic nude mouse xenografted in human MDA-MB-231 cells assessed as mortality at 75 mg/kg, ip qd administered every other day started on day 14 for 5 days followed by compound readministration on day 27. It counts as organism-based. Also noted: dose 75 mg/kg, route intraperitoneal. The following applies: in vivo, 120 h. The gist of the method: as §1

For series [13], the system named is MDA-MB-231. In words: Antitumor activity against human MDA-MB-231 cells xenografted in athymic nude mouse assessed as tumor growth inhibition at 50 mg/kg, ip bid administered every other day started on day 14 followed by compound readministration every other day started on day 27 measured on day 31 relative to control. It counts as functional. The following applies: route intraperitoneal. The gist of the method: as §1

The nature of series [14]: Relative resistance, ratio of IC50 for beta3 tubulin overexpressed in human HeLa cells to IC50 for human HeLa cells. The gist of the method:
(§3)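 SRB antiproliferative assay on isogenic pairs: parental SK-OV-3 vs Pgp-overexpressing SK-OV-3 MDR-M6-6, and parental HeLa vs βIII-tubulin-transfected HeLa. IC50 is the mean ± SD of at least three independent experiments. Relative resistance (Rr) is the IC50 of the transduced line divided by the IC50 of the parental line.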

A short description of series [15]: Relative resistance, ratio of IC50 for M6-6 in human SKOV3 cells to IC50 for human SKOV3 cells. Set-up: species or system SK-OV-3. The gist of the method:
as §3

The term T/C denotes the ratio of treated to control. One may read the GI50 as the concentration at which growth is held to half of that of the control. For the compound `COc1ccc(N(C)c2nc(C)nc3c2CCC3)cc1.Cl`, the figures for the T/C in the series with MDA-MB-231 [1] and in the series with MDA-MB-231 [13] were 20% and 25%, respectively. For the same compound, the Activity result in the series on Mus musculus [2] is given as “Non-toxic”; in the series on MDA-MB-231 [3], 44%; in the series with MDA-MB-231 [4] it was 40%; in the series with MDA-MB-231 [5] it was 32%; with Mus musculus [12], “Non-toxic”. In addition, the LCK with MDA-MB-231 [6] is reported as -1.4; in the series with MDA-MB-231 [9], -1.3; in the series on MDA-MB-231 [10] it was -1.5. Besides, in the series on MDA-MB-231 [7], the result was Active. Besides, the “%max” value came to 7.9% in the series on Mus musculus [8] and 7.8% with Mus musculus [11]. Also, the GI50 with CAKI-1 was below 10 nM.

With `COc1ccc(N(C)c2nc(C)nc3c2CC(C)C3)cc1.Cl` (racemic), the results for the “Ratio IC50” value in series [14] and in series [15] were 0.6 and 1.2, respectively.
